Bioassay records: PubChem BioAssay, several laboratories
Pemphigus Ab inh = human desmoglein-3 autoantibody binding inhibition. 310,000 compounds, 0.48% hits. binding (percent of control), % at 10 µM. P32926. AID 588358. DSG3-coupled beads, scFv-anti-DSG3-GFP binding, flow cytometry; stronger effect = lower value;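 active = binding more than 3 SD below its plate's average and above zero; inconclusive = below that plate limit but binding exactly zero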;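 note: hits lower antibody fragment binding to DSG3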
Target sequence (P32926 whole entry, looked up, the tested form may be a part): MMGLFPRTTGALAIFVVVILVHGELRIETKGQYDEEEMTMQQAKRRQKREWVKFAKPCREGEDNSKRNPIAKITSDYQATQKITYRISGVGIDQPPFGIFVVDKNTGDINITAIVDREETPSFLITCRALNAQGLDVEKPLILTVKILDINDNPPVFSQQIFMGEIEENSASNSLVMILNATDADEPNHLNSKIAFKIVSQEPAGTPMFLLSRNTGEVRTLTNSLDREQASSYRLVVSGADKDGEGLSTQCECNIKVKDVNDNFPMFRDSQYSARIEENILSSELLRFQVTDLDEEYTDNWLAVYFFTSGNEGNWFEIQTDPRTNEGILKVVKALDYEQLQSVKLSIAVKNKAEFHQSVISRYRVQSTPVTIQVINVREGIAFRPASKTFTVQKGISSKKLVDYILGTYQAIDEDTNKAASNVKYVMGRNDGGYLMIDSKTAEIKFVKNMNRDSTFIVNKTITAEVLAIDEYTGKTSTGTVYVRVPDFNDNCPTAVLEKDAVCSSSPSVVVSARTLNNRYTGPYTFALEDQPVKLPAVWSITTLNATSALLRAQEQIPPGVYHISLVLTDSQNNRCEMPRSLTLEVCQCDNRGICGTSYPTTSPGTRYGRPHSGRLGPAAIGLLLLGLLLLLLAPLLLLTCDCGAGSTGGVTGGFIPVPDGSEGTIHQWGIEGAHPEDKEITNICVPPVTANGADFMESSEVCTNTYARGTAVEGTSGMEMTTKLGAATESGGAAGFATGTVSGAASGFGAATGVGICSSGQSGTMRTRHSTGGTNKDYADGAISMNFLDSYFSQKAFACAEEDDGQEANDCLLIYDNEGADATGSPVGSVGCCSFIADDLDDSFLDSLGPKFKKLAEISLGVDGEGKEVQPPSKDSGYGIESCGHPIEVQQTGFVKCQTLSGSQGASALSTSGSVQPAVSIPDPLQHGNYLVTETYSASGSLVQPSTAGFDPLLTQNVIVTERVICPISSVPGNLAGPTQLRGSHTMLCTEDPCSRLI
Vif inh = blocks HIV Vif function; HEK293T cells, Vif self-association by quenched fluorescence, imaging, 24 h; inhibition, % at 7.49 µM; 340,000 compounds, 0.35% hits; in the data active = inhibition above about 50%, passing the limit was not always enough; inconclusive = no clear call, values can overlap the other calls; inactive = below about 31%
T cell modulator = T cell immune modulators affecting CD8 T cell-vesicle binding | response (vesicle binding), % at 7 µM | 2C CD8+ T cell-vesicle binding, flow cytometry; stronger effect = lower value | 330,000 compounds, 0.068% hits;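 active = response, share of CD8 T cells binding vesicles, and their 90th percentile fluorescence all below set limits, cut at about 80% in these data, passing the limit was not always enough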;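 note: values below 100% mean blocked vesicle binding to the CD8+ T cells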
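Read-out – percent CD8+ FL2 mean versus row control · System – murine 2C transgenic CD8+ T lymphocytes · Times – 1.5 h cell–vesicle binding at 37 °C, then 20 min icy labelling · Control set – naked vesicles low, QL9 vesicles with vehicle high · Detection – cytometric PE anti-B7-1 and Alexa647 anti-CD8 signals after 1% paraformaldehyde fixation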
Myeloid diff MLP = promotes myeloid progenitor differentiation | 360,000 compounds, 1% hits | ER-HoxA9 myeloid progenitors, lysozyme-GFP differentiation, flow cytometry | AID 624256 | calls only at 10 µM;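 active = normalized GFP-positive differentiation at or above the plate's own cutoff, the solvent-only control mean plus 3 SD; inconclusive = no clear call, values can overlap the other calls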;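 note: cells exposed to compound for four days before flow analysis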
Myeloid diff CP1 = compounds promoting myeloid differentiation; ER-HoxA9 myeloid progenitors, GFP/Mac1 double-positive flow; calls only; 2,300 compounds, 2% hits; shares compounds with Myeloid diff MLP; AID 651706;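 active = share of green or green-and-red cells above 9 and 9% in run 1 or 4 and 3% in run 2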
GFP autofluor = compound fluorescence in myeloid differentiation counter-screen; shares compounds with Myeloid diff MLP; ER-HoxA9 myeloid progenitors, no estrogen, GFP autofluorescence flow cytometry; vehicle wells 0%, positive control 100%; fluorescence response, % (concentration not given with the values); 2,300 compounds, 7.4% hits; AID 651707;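 active = over 5% cells positive for green fluorescent reporter, or over 2% positive for both it and APC stain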;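 note: range taken on the double positive population between DMSO and positive control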
The depositor's hits bear a star; i = inactive; ? = inconclusive; nt = not tested or not shown; + = active, no number. Most compounds without a hit are left out; they make up all but 1.7% or so of the library.

SMILES	Pemphigus Ab inh	Vif inh	T cell modulator	Myeloid diff MLP	Myeloid diff CP1	GFP autofluor
Cc1cccn2c(=O)c(/C=C3\SC(=S)NC3=O)c(NCCCN3CCOCC3)nc12	95.8	82.8*	111.8	+	i	1.4
O=C(CCl)Nc1ccccc1Sc1ccc(Cl)cc1	94.9	0.2	559.7	i	nt	nt
CCc1cc(/C(Cc2ccccn2)=N\O)c(O)cc1O	98.5	-6.1	417.9	+	nt	nt
CCCCC[C@H](O)/C=C/C1C(=O)C=C[C@H]1C/C=C\CCCC(=O)OC (some centres not stated)	101.3	nt	nt	i	nt	nt
Nc1nc(=S)c2ncn(C3OC(CO)CC3O)c2[nH]1 (configuration not stated)	nt	6.6	nt	?	nt	nt
CCN1C(=O)[C@H]2[C@@H](c3ccc(C(F)(F)F)cc3)N[C@]3(CCCN(CC4CCCCC4)C3=O)[C@H]2C1=O	100.1	2.3	nt	+	i	0.0
COc1ccc(S(=O)(=O)N(C)CC(=O)Nc2ccc(F)cc2)cc1	nt	-10.3	484.3	i	i	0.0
COc1ccc(NC(=O)C2CCN(S(=O)(=O)c3ccc4c(c3)NC(=O)CO4)CC2)cc1	nt	2.4	316.8	i	nt	nt
Cc1cccc2sc(NC(=O)CCn3cccc3)nc12	99.6	-0.9	328.8	i	nt	nt
O=C(Nc1ccc2c(c1)OCO2)C1CCN(S(=O)(=O)c2ccc3c(c2)OCCO3)CC1	97.6	3.5	460.8	i	i	0.3
CCOC(=O)N1CCN(C(=O)CCN2C(=O)/C(=C\c3ccc(OC)c(OC)c3)SC2=S)CC1	99.0	2.5	nt	i	nt	nt
O=C(Cc1ccccc1)NN=Cc1ccccc1	105.4	2.6	nt	i	nt	nt
Cc1[nH]nc2c1C(c1ccc(F)cc1)C(C#N)=C(N)O2 (configuration not stated)	nt	4.0	158.3	i	nt	nt
Cc1ccc(NC(=O)NN2CCN(C)CC2)cc1C	105.3	-6.4	307.1	i	nt	nt
CC1(C)Cc2c(sc3nc4n(c(=N)c23)CCC4)CO1	101.9	5.6	399.1	i	i	0.0
CCOC(=O)c1c(NC(C)=O)sc2c1CCN(Cc1ccccc1)C2	109.7	nt	545.9	i	nt	nt
C[n+]1c(/C=C/c2ccc3c(c2)OCO3)ccc2ccccc21	101.6	-4.3	159.6	i	+	0.0
COc1ccccc1OCCn1c(=O)oc2ccc(C)cc21	102.9	-4.7	351.2	+	i	0.0
O=C(O)C1CCCCC1C(=O)Nc1cccc(C(=O)N2CCCCC2)c1 (configuration not stated)	105.3	4.9	440.3	+	i	1.8
Cc1ccc(NC(=O)c2ccnc(C(C)(C)C)c2)cc1	nt	-9.1	125.4	i	i	0.2
CCN(CC)CCNC(=O)Cn1nc(Cc2ccncc2)c2ccccc2c1=O	91.0	-1.5	402.8	i	nt	nt
COc1cccc(/C=N/Nc2ncccc2[N+](=O)[O-])c1OC	115.8	4.8	636.3	i	nt	nt
C[C@@H]1CN([C@H](C)CO)C(=O)c2cc(Br)cnc2O[C@@H]1CN(C)C(=O)c1cccc(F)c1	103.0	nt	nt	i	nt	nt
Oc1[nH]c2ccccc2c1C=Nc1ccccc1	96.7	-5.4	281.6	i	i	0.0
Cc1ccc(S(=O)(=O)CCC(=O)Nc2ccc3c(c2)OCO3)cc1	104.4	-0.2	134.3	i	nt	nt
SMILES	Pemphigus Ab inh	Vif inh	T cell modulator	Myeloid diff MLP	Myeloid diff CP1	GFP autofluor
O=C(COc1ccccc1)NNC(=O)c1cc2ccccc2oc1=O	103.0	-1.9	345.9	i	nt	nt
CCCCn1c(SCC(=O)N2CCC(C)CC2)nc2cc(S(N)(=O)=O)ccc21	92.7	0.1	416.7	+	i	0.0
O=c1cc(-c2ccc(O)c(O)c2)oc2cc(O)c([C@@H]3O[C@H](CO)[C@@H](O)[C@H](O)[C@H]3O)c(O)c12	97.8	-3.7	418.1	i	nt	nt
C=CCNc1nc2c(c(=O)n(C)c(=O)n2C)n1Cc1ccc(F)cc1	98.5	-14.1	542.6	i	i	0.6
O=C(O)c1cccc(-n2c(/C=C/c3ccccc3)nc3ccccc3c2=O)c1	103.9	5.0	221.3	i	nt	nt
O=C(CCNS(=O)(=O)c1ccccc1)NNC(=O)c1cccc(Cl)c1	97.6	-1.6	287.9	i	nt	nt
CCCCOc1ccc(-c2c(C#N)c(N)nc(SCC(N)=O)c2C#N)cc1	113.4	5.4	253.4	i	nt	nt
Cc1cccc(Nc2nc(NCC3CCCO3)nc(N)c2[N+](=O)[O-])c1 (configuration not stated)	101.1	-2.6	114.7	+	i	0.0
Cc1ccc(-c2cc(C(F)(F)F)c(C#N)c(SCCC#N)n2)o1	83.1	8.7	759.2	i	i	0.0
COc1ccc(C2CC(C(F)(F)F)n3nc(C(=O)O)c(Cl)c3N2)cc1OC (configuration not stated)	113.2	-8.5	682.2	i	i	0.0
CSc1nncc(/C(C)=N\Nc2cccc(C)c2)n1	109.7	-1.7	788.9	i	nt	nt
Cc1ccc(S(=O)(=O)N2[C@H](CC(=O)c3ccc(Cl)c(Cl)c3)OC[C@@H]2C(C)C)cc1	nt	nt	nt	i	nt	nt
COC1=CC(=O)C=C(OC)C1(O)CC(C)=O	100.5	8.0	nt	i	nt	nt
Cc1cc(C)n2nc(C(=O)OCC(=O)Nc3ccc(C)c(F)c3)nc2n1	100.6	0.9	264.0	i	i	0.3
Cc1ccc(S(=O)(=O)N2CCCCC2CCNC(=O)C(=O)NCc2cccnc2)cc1 (configuration not stated)	105.1	-8.0	403.1	+	i	0.4
COc1cc(C(=O)NNC(=O)Cc2cccs2)cc(OC)c1OC	96.2	9.8	326.5	i	nt	nt
O=C(Nc1ccc(NC(=O)c2ccc(Cl)c(S(=O)(=O)N3CCOCC3)c2)cc1)c1ccccc1	100.2	-3.2	78.8	?	nt	nt
CCc1ccc2c(c1)NC(=O)C2(C)Cc1ccccc1C#N (configuration not stated)	nt	-5.6	nt	i	nt	nt
CC(C)C1Cc2c(sc(NC(=S)NC(=O)c3ccccc3)c2C#N)CO1 (configuration not stated)	97.1	nt	117.7	i	nt	nt
CC1(C)N=C(N)NC(Nc2cccc(Br)c2)=N1	101.9	-4.7	141.3	i	nt	nt
CC(=O)Cc1cc(=O)c2c(C)cc(O)c(C3OC(CO)C(O)C(O)C3O)c2o1 (configuration not stated)	103.0	8.9	288.3	i	i	0.0
COc1ccc(CN2CCC(C(=O)NC(C)c3cccc4ccccc34)CC2)cc1 (configuration not stated)	nt	nt	nt	i	nt	nt
Cc1ccsc1CN(C)CC(=O)NCC(=O)Nc1ccc(F)cc1	95.8	-3.0	360.9	i	nt	nt
CN(C(=O)CSc1nnc(-c2ccccc2F)n1N)C1CCCCC1	?	-8.0	393.9	i	nt	nt
